Compounds with a hit are over-represented: about 3.8% of the library has one in this group of screens.
KCNQ1 block – inhibitors of human KCNQ1 potassium channel; P51787; CHO-K1 KCNQ1, FluxOR thallium flux fluorescence; stronger effect = higher value; B-score at 10 µM; hit rate 1.3% among 310,000; AID 2642;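 active = compounds whose thallium flux B-score, printed positive for inhibition, exceeds three library SD while starting fluorescence stays within three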;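 note: channel opened by potassium depolarization with thallium stimulus after 20 min compound exposure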
KCNQ1 pot – potentiators or activators of human KCNQ1 potassium channel. B-score at 10 µM. hit rate 0.35% among 310,000. CHO-K1 KCNQ1, thallium flux FluxOR fluorescence; stronger effect = higher value. P51787. AID 2648;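 active = fluorescence ratio B-score, a plate-corrected score, at least three library SD, with initial intensity B-score within 5 SD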
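Medium – assay buffer, equal DMSO in all wells · Material – CHO-K1 cell line with stable KCNQ1 potassium channel expression · Signal – kinetic FluxOR thallium fluorescence, 10-s 1-Hz baseline, 110-s post-stimulus read · Compound – single concentration per compound, DMSO matched to controls · Schedule – 37 °C overnight plating, 90-min dark dye load, 20-min compound pretreatment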
KCNK9 inh-1 – blocks the human KCNK9 two-pore domain potassium channel | HEK293 KCNK9, FluxOR thallium flux fluorescence; stronger effect = lower value | B-score at 10 µM | hit rate 1.2% among 310,000 | AID 488922;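 active = ratio B-score over 3 SD below the library mean, with starting fluorescence within 5 SD of its mean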;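 note: negative B-score means less thallium flux so channel inhibition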
Target sequence (Q9NPC2 whole entry, looked up, the tested form may be a part): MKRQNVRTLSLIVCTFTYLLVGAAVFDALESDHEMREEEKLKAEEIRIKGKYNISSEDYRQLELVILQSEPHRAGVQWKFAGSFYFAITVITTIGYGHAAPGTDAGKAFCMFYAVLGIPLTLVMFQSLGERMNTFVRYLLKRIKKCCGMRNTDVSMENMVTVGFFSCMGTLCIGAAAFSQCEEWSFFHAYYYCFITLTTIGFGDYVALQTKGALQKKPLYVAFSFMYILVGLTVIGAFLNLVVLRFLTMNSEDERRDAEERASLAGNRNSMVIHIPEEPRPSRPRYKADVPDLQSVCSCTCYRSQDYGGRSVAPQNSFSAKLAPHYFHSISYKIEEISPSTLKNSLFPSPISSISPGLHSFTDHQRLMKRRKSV
KCNK3 block – human KCNK3 channel inhibition, primary screen; O14649; CHO-KCNK3 thallium flux, FluxOR fluorescence; stronger effect = lower value; B-score at 10 µM; hit rate 0.84% among 340,000; AID 602410;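 active = B-score under library mean minus 4 SD, starting fluorescence ratio at most library mean plus 5 SD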;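 note: more negative B-score means stronger inhibition of thallium flux through KCNK3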
Kir21 block – inhibitors of mouse Kir2.1 inward-rectifier potassium channel | P35561 | HEK293-Kir2.1, FluxOR thallium flux fluorescence; stronger effect = lower value | B-score at 10 µM | hit rate 0.85% among 310,000;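 active = fluorescence ratio B-score at or below minus 3 SD of library scores, with starting-brightness B-score within 2 SD, cut at about -4.2 in these data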;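 note: channel flux triggered by added potassium and thallium sulfate stimulus; B-score of peak minus minimum fluorescence over baseline after thallium stimulus; more negative B-score means stronger Kir2.1 block with less thallium influx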
hERG protect – hERG (human) protection from proarrhythmic block; Q12809; hit rate 0.51% among 310,000; CHO-hERG, FluxOR thallium flux, dofetilide IC70 present; activation (rescue from dofetilide block), less the hit threshold, % at 10 µM;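 active = activation above the mean of controls blocked by dofetilide plus 5 SD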;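 note: thallium influx through hERG after potassium depolarization seen as dye fluorescence rise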
hERG inh – hERG (human) inhibition as Kir2.1 counter-screen; shares compounds with Kir21 block; hERG-expressing cells, thallium flux; inhibition, % at 10 µM; hit rate 20% among 320; AID 2236;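 note: host cells are CHO cells stably expressing hERG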
KCNK9 inh-2 – selectivity of Kir2.1 inhibitors: effect on human KCNK9; shares compounds with Kir21 block; KCNK9-expressing cells, ion flux inhibition; inhibition, % at 10 µM; hit rate 5% among 320; AID 2329
Kir21 ephys inh – inhibitors of mouse Kir2.1 potassium channel; shares compounds with Kir21 block; Kir2.1 cells, automated patch-clamp current inhibition; inhibition, % at 25 µM; hit rate 71% among 320; AID 463252
Active calls of the source: *; i = inactive; ? = inconclusive; . = no result shown. Unless noted, the rule behind the calls is not given here.

SMILES | KCNQ1 block | KCNQ1 pot | KCNK9 inh-1 | KCNK3 block | Kir21 block | hERG protect | hERG inh | KCNK9 inh-2 | Kir21 ephys inh
COc1cccc(CNc2ccc3[nH]c(=O)[nH]c3c2)c1OCc1ccccc1F | i | i | i | i | -7.4* | -15 | i | i | 2.2%*
Cc1ccc(C)c(OCCCNCc2ccccc2)c1 | i | i | i | i | -9.4* | -9 | i | i | 74%*
Cc1ccc(-c2cc3nc(C)cc(C)n3n2)cc1 | i | i | i | i | -0.73 | -9 | . | . | .
CCOc1cc(/C=N/N=C(N)N)ccc1OCc1ccc(Cl)cc1 | 9* | i | i | i | -16* | -28 | 60%* | i | i
CCc1ccc([C@@H]2C[C@H]3CN(Cc4ccccc4OC)C(=O)[C@]34CCCN24)cc1 | i | i | i | i | -0.09 | -11 | . | . | .
O=C(O)COc1ccccc1/C=N/NC(=O)CSc1nc2ccccc2n1Cc1ccccc1Cl | i | i | i | i | 2.8 | -2 | i | i | i
COc1ccc(CN(C)CC(O)COC(c2ccc(OC)cc2)c2ccc(OC)cc2)cc1 (configuration not stated) | i | i | i | i | -8.7* | -17 | 75%* | i | i
Cc1c(Cc2ccccc2)sc(/N=C/c2ccc3ccccc3c2)c1C(N)=O | . | . | . | i | . | . | . | . | .
CCc1cc2c(CN3CCN(Cc4ccccc4)CC3)cc(=O)oc2cc1O | i | i | i | i | -6* | -6 | i | i | i
NS(=O)(=O)c1ccc(CCNCc2cc(Br)ccc2OCc2ccccc2F)cc1 | i | i | i | i | -6.3* | -17 | i | 46%* | 12%*
Cc1ccc(C(=O)NNC(=S)NC(=O)c2ccccc2)cc1 | i | 8* | i | i | 2.6 | 23* | i | i | i
COc1ccc(C(=O)CN2Cc3ccccc3C2=N)cc1 | i | i | i | i | -11* | -3 | 65%* | i | i
O=C(Nc1cccnc1)c1c(F)c(F)c(F)c(F)c1F | i | i | i | i | 2.1 | -2 | . | . | .
NS(=O)(=O)c1ccc(CCNCc2ccccc2OCc2ccc(Cl)cc2)cc1 | i | i | i | i | -8.2* | -15 | 65%* | i | 31%*
CCOc1ccc(CN2CCC(Cc3ccccc3)CC2)cc1 | i | i | i | i | -5.8* | -9 | 68%* | i | 49%*
C#Cc1ccc(CN2CCC(Oc3ccc(C(=O)NCc4ccccn4)cc3)CC2)cc1 | i | i | i | i | -0.81 | -18 | . | . | .
CN(C(=O)c1cccc(NC(=O)Cc2ccc(NC(=O)C3CCCN(C(=O)C4CCCCC4)C3)cc2)c1)C1CCC1 (configuration not stated) | . | . | . | i | . | . | . | . | .
CN1CCN(NC(=O)/C=C/c2ccc(C(C)(C)C)cc2)CC1 | i | i | i | i | -1.1 | -6 | . | . | .
Cc1ccc(C(=O)N/C(=C\c2ccc(-c3ccc(Br)cc3)o2)C(=O)NCCCN(C)C)cc1 | 8* | i | i | i | -10* | -33 | 77%* | i | i
Cc1ccc(NC(=O)COc2ccccc2CNC(C)(C)CC(C)(C)C)cc1 | 8* | i | i | i | -6.3* | -19 | 50%* | 37%* | i
CCCc1cc(=O)oc2cc(OCC(=O)NCCCn3ccnc3)c(Cl)cc12 | i | i | i | i | -0.7 | -8 | . | . | .
O=S(=O)(Nc1ccccc1N1CCOCC1)c1ccc(F)c(Cl)c1 | i | i | i | i | -12* | -3 | i | i | 2.6%*
CCOC(=O)C1(Cc2cccc(OC)c2)CCCN(C(=O)CSC)C1 (configuration not stated) | i | i | i | i | 0.69 | -7 | . | . | .
CCn1c(CSc2nc3ccccc3s2)nnc1SCC(=O)OC(C)(C)C | i | i | i | i | -8.7* | -14 | i | i | 31%*
CC(Oc1ccc(F)cc1)C(=O)Nc1cc(S(=O)(=O)N2CCCCC2)ccc1N1CCN(C)CC1 (configuration not stated) | . | . | . | i | . | . | . | . | .
SMILES | KCNQ1 block | KCNQ1 pot | KCNK9 inh-1 | KCNK3 block | Kir21 block | hERG protect | hERG inh | KCNK9 inh-2 | Kir21 ephys inh
O=C(O)/C=C/C(=O)N1CCN(c2cccc(Cl)c2)CC1 | i | i | i | i | 4.3 | -18 | i | i | i
COc1ccc(C(CCNC(C)c2ccccc2)C(C)C)cc1 (configuration not stated) | i | i | i | i | -11* | -10 | i | i | 2.7%*
O=C(NCC(c1ccco1)N1CCCC1)c1cccc(S(=O)(=O)Nc2ccc(F)cc2)c1 (configuration not stated) | . | . | . | i | . | . | . | . | .
CCOC(=O)C1=C(C)N(C)C(=S)N(C)C1c1ccc(OC)cc1 (configuration not stated) | i | i | i | i | 0.79 | -6 | . | . | .
CN1C[C@@H]2[C@@H]3C(=O)N(Cc4ccccc4)C(=O)[C@@H]3[C@](C)(C1=O)N2C(=O)c1ccc(F)cc1 | . | . | . | i | . | . | . | . | .
CCCCn1c(N)c(N(CCOC)C(=O)COC(=O)CCOc2ccccc2)c(=O)[nH]c1=O | i | i | i | i | 0.06 | -6 | i | i | ?
COc1cc(OC)c(OC)cc1CCC(C)NCCC(c1ccccc1)c1ccccc1 (configuration not stated) | i | i | i | i | -11* | -21 | 68%* | i | 5.1%*
O=C(NCCNC(=O)c1ccc(Cl)cc1Cl)c1ccco1 | i | i | i | i | -0.26 | -5 | . | . | .
COc1ccc(CCNCC(O)COc2ccc(OC)cc2C(C)(C)C)cc1 (configuration not stated) | i | i | i | i | -6.2* | -10 | 61%* | i | i
CCOC(=O)C(Cc1ccc(O)c([N+](=O)[O-])c1)N1C(=O)c2ccccc2C1=O (configuration not stated) | . | . | . | i | . | . | . | . | .
O=C(CCC(=O)c1cccs1)OCc1nc2ccccc2s1 | i | i | i | i | 1.1 | -7 | . | . | .
COC(=O)C1=C(C)N(Cc2ccccc2)C(=NCCc2ccccn2)N[C@H]1c1cccc(F)c1 | i | i | i | i | -6.7* | -8 | i | i | 3.0%*
Cc1ccc(-n2nc(C)c3c2C(Br)C(C)(C)CC3=O)nc1 (configuration not stated) | . | . | . | i | . | . | . | . | .

Bioassay records (PubChem)
